NPY Y1 blocker – antagonists of human neuropeptide Y receptor Y1; actives 1% (n = 200,000); inhibition, % at 3.6 µM; P25929; AID 1040; HEK293-CNG Y1 cells, membrane potential fluorescence; NPY at EC95, then isoproterenol;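 active = inhibition above the campaign mean inhibition of all tested compounds plus 3 SD, cut at about 20% in these data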
Target sequence (P25929 whole entry, looked up): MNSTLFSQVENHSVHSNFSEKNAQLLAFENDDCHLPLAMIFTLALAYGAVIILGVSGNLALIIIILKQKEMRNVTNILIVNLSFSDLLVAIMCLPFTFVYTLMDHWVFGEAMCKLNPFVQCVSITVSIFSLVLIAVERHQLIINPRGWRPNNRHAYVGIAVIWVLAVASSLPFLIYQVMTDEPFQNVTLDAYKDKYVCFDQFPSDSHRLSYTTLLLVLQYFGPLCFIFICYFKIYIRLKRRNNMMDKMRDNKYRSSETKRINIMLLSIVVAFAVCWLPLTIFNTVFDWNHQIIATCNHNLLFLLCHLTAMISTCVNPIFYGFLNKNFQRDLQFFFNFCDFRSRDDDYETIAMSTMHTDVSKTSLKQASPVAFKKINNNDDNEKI
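material = HEK293 cells with Y1 receptor plus CNG channel | also added = NPY 25 nM then isoproterenol 1 µM plus Ro 20-1724 25 µM | schedule = dye 3 h, compound 60 min room temperature, stimulation 45 min | measured by = membrane potential fluorescence | benchmarks = high control isoproterenol alone, low control NPY with isoproterenol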
Rad51 HR inh – blocks human Rad51 in homologous recombination; Q06609; hRad51 DNA strand exchange, fluorescence dequenching; inhibition, % at 10 µM; actives 0.085% (n = 200,000); AID 1385;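 active = inhibition above 40% at the single screening dose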
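Material: human Rad51–ssDNA filaments; Probe or stimulus: labelled 47-mer dsDNA for strand exchange; Doses: single 10 µM dose; Incubation: 37 °C 15-min filament assembly, 30-min compound preincubation, 15-min exchange; Technique: FRET fluorescence dequenching, excitation 485 nm, emission 520 nm; Measure: Fluorescence-based percent inhibition, control- and blank-normalised; Benchmarks: plate control and blank wells.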
NPY2 pot ag – potentiators or agonists of human neuropeptide Y receptor Y2; P49146; cells expressing NPY-Y2, potentiator/agonist read-out; activation, % at 3.6 µM; actives 0.45% (n = 220,000); AID 1359; in the data active = activation above about 27%;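 also: cells stimulated with NPY near EC25 plus isoproterenol at EC100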
NPY1 pot ag – human NPY-Y1 potentiation or agonism, primary screen; AID 1304; NPY-Y1 expressing cells, potentiator/agonist activation; activation, % at 3.6 µM; actives 0.37% (n = 220,000); in the data active = activation above about 33%, passing the limit was not always enough;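 also: cells stimulated with NPY at EC10 then isoproterenol at EC100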
NPY Y2 blocker – blocks the human neuropeptide Y Y2 receptor | AID 793 | NPY-Y2 expressing cells, antagonist mode | inhibition, % at 2.7 µM | actives 0.99% (n = 140,000) | P49146; in the data active = inhibition above about 17%
Measles CPE – protection of cells from measles virus. Measles virus-infected cells, CPE protection, absorbance. protection (pct of control), % at 4 µM. actives 1.5% (n = 140,000). AID 841; in the data active = protection mostly above about 24%, no sharp cut-off; inactive = mostly below about 26%
NPY-Y1 confirm – confirmation of human NPY-Y1 receptor potentiators or agonists; cell-based NPY-Y1 potentiator/agonist assay; actives 20% (n = 280); activation, % at 3.6 µM; shares compounds with NPY1 pot ag; in the data active = activation above about 45%;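 also: cells challenged with NPY at its EC10 plus isoproterenol stimulus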
NPY-Y2 counter – potentiates or activates NPY-Y2, counter-screen for NPY-Y1 hits | shares compounds with NPY1 pot ag | HEK293-CNG cells, membrane-potential fluorescence (FLIPR), 1536-well | activation, % at 3.6 µM | actives 20% (n = 280); in the data active = activation above about 33%
NPY-Y1 ag – activates human NPY-Y1, counter-screen for NPY-Y1 potentiators; activation, % at 3.6 µM; shares compounds with NPY1 pot ag; actives 50% (n = 280); HEK293 Y1-CNGC, membrane potential fluorescence, agonist mode; AID 1697;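 active = percent activation above the mean of DMSO-only control wells plus 3 SD of those wells, cut at about 18% in these data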;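 also: cells challenged with isoproterenol plus Ro 20-1724 with no NPY in test wells; Y1 agonism lowers isoproterenol-driven cAMP and reduces probe fluorescence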
NPY-Y2 ag – human NPY-Y2 agonism as NPY-Y1 counter-screen; activation, % at 3.6 µM; AID 1698; actives 67% (n = 280); HEK293 Y2-CNGC, membrane potential fluorescence, agonist mode; shares compounds with NPY1 pot ag;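 active = activation above the solvent-only control wells' mean plus 3 SD, cut at about 11% in these data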;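 also: agonism lowers cAMP so well fluorescence drops in active wells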
CNGC inh 2 – counter-screen for NPY-Y1 potentiators or agonists: CNG channel inhibitors. shares compounds with NPY1 pot ag. HEK293-CNG parental, isoproterenol cAMP, membrane potential fluorescence. inhibition, % at 3.6 µM. actives 42% (n = 280). AID 1704;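 active = inhibition above the mean of stimulated solvent-only control wells plus 3 SD, cut at about 22% in these data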
A number is an active result; – = inactive; · = no result given. Only some compounds are listed: those with a hit (about 2.8% of all), similar ones and a draw of the others.

SMILES | NPY Y1 blocker | Rad51 HR inh | NPY2 pot ag | NPY1 pot ag | NPY Y2 blocker | Measles CPE | NPY-Y1 confirm | NPY-Y2 counter | NPY-Y1 ag | NPY-Y2 ag | CNGC inh 2
Cc1ccc(NC(=O)c2noc3c2CCCCC3)cc1C | – | · | – | 49 | – | – | – | – | – | – | –
Cc1[nH]c2ccccc2c1C(=O)CN1C(=O)NC(C)(c2ccc(Cl)cc2Cl)C1=O (centres undefined) | – | – | – | 55.8 | – | – | – | – | 32.0 | 18.1 | 27.0
COC(=O)c1cn(-c2ccccc2)nc1-c1ccc(OC)cc1 | – | – | – | – | · | · | · | · | · | · | ·
COc1ccc(S(=O)(=O)NCCCCC(=O)O)cc1C(=O)O | – | – | – | – | · | · | · | · | · | · | ·
Cc1cc(C(=O)CSc2n[nH]c(N)n2)c(C)n1-c1ccc2c(c1)OCO2 | – | – | – | – | – | – | · | · | · | · | ·
OC(COc1cccc2ccccc12)CN1CCN(c2ccccc2)CC1 (centres undefined) | · | – | – | 54 | · | · | – | – | 29 | 17 | –
COc1cc(/C=C(/C(=O)c2cccs2)c2nc3ccccc3[nH]2)cc(OC)c1O | – | – | – | – | – | – | · | · | · | · | ·
COc1ccc(Oc2c(Cl)cnn(-c3ccc(C)cc3)c2=O)cc1 | – | – | – | – | – | – | · | · | · | · | ·
COc1cc(/C=C2\SC(=S)N(N3CCOCC3)C2=O)ccc1O | · | – | – | 47.7 | · | · | – | – | – | 10.0 | –
c1ccc(CN2C3=NCCN3c3ccccc32)cc1 | – | · | – | – | – | – | · | · | · | · | ·
CS/C(Nc1cc(Cl)ccc1Cl)=C(/C#N)C(=O)c1ccco1 | · | – | – | 51 | · | · | – | – | – | 16 | –
Cc1ccc2cc(C)c3nnc(SCC(=O)c4cccs4)n3c2c1C | – | – | – | – | – | – | · | · | · | · | ·
Cc1onc(-c2c(Cl)cccc2Cl)c1C(=O)n1nnc2ccccc21 | – | – | – | 45 | – | – | – | – | – | – | –
Nc1ccccc1Nc1ccccc1 | – | – | – | 38.0 | – | – | – | – | – | – | 24.2
C#CCOCCOCCOCCNc1nc(N2CCN(C(=O)[C@H](CCC(=O)O)n3cc(C(N)[C@H](C)CC)nn3)CC2)nc(N2CCN(C(=O)[C@H](CCC(=O)O)n3cc(C(N)[C@H](C)CC)nn3)CC2)n1 (some centres undefined) | – | – | – | – | · | · | · | · | · | · | ·
CCOc1ccc(C(=O)Nc2ccc(N3CCN(C)CC3)cc2)cc1Br | – | – | – | 37.2 | – | – | – | – | 23.0 | 22.0 | 26.4
Cc1nc2c(C(=O)N3CCCC3)cnn2c(C)c1Cc1c(F)cccc1Cl | – | – | – | – | – | – | · | · | · | · | ·
Cc1onc(-c2ccccc2)c1C(=O)N/N=C/c1cc2c(cc1Cl)OCO2 | – | – | – | – | – | – | · | · | · | · | ·
COc1ccc(CCNC(=O)c2c(C)noc2C)cc1 | – | – | – | – | – | – | · | · | · | · | ·
O=C(Nc1cccnc1)c1ccc(COc2cc(Cl)ccc2Cl)o1 | – | – | – | 54.4 | – | – | – | – | – | 16.2 | –
O=C(Nc1ccccc1)Nc1cc(OCC(F)(F)F)cc(OCC(F)(F)F)c1 | – | – | – | 45.5 | – | – | – | – | – | 25.0 | 25.0
CC12CCC(C(=O)NCc3cccnc3)(OC1=O)C2(C)C (centres undefined) | – | – | – | – | – | – | · | · | · | · | ·
COc1cc(OC)cc(C(=O)Nc2ccc(NC(=O)c3ccco3)c(Cl)c2)c1 | – | – | – | 67 | · | · | – | – | – | – | –

Source: PubChem (several laboratories)
